Assay results as given in ChEMBL document CHEMBL5724801, “EUbOPEN Chemogenomics Library - Multiplex” (2024).
Values joined by “and” are separate entries in the source; they are usually repeats but may differ in a detail not shown here. Equal values may be shown once.

Legend:
Fibroblast = test: Multiplex assay against human fibroblast; type: toxicity, cell-based
Procedure, shortened: (§1)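 Compound was added to live cells that had been stained at seeding with Hoechst33342, BioTracker Green Microtubule Cytoskeleton Dye, MitoTracker Red and Annexin V Alexa Fluor 680, and imaging followed on a CQ1 microscope at 37°C and 5% CO2. CellPathfinder machine-learning gating divided cells into Hoechst high-intensity objects or normal cells, normal cells into healthy, pyknosed or fragmented nuclei, and pyknosed cells into mitotic or apoptotic. Tubulin, mitochondrial-mass and membrane-permeability phenotypes are per cents of healthy-nucleus cells.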

U2OS = test: Multiplex assay against U2OS; type: toxicity, cell-based; conditions: human; procedure, shortened: as §1
[1] = 24 h, 1 µM, compound concentration 1 uM
[2] = 24 h, 10 µM, compound concentration 10 uM
[3] = 48 h, 1 µM, compound concentration 1 uM
[4] = 48 h, 10 µM, compound concentration 10 uM
[5] = 12 h, 1 µM, compound concentration 1 uM
[6] = 12 h, 10 µM, compound concentration 10 uM

O=C(Nc1cc(-c2ccccc2)nn1-c1ccccc1F)c1ccc([N+](=O)[O-])cc1
Total Cell Count (Fibroblast; [1]): 135 and 156
Population Apoptotic (%) (Fibroblast; [2]): 26% and 28%
Population Healthy Nuclei (%) (Fibroblast; [2]): 76% and 53%
Population Hoechst High Intensity Objects (%) (Fibroblast; [2]): 4% and 6%
Population Membrane Permeable-Phenotype (%) (Fibroblast; [2]): 1% and 9%
Population Mitochondria Different-Phenotype (%) (Fibroblast; [2]): 7% and 1%
Population Mitotic Cells (%) (Fibroblast; [2]): 73% and 72%
Population Normal (%) (Fibroblast; [2]): 95% and 93%
Population Pyknosed Nuclei (%) (Fibroblast; [2]): 16% and 18%
Population Tubulin-Different-Phenotype (%) (Fibroblast; [2]): 49% and 69%
Total Cell Count (Fibroblast; [2]): 163 and 147
Population Apoptotic (%) (Fibroblast; [3]): 54% and 55%
Population Fragmented Nuclei (%) (Fibroblast; [3]): 23% and 30%
Population Healthy Nuclei (%) (Fibroblast; [3]): 67% and 53%
Population Hoechst High Intensity Objects (%) (Fibroblast; [3]): 7%
Population Membrane Permeable-Phenotype (%) (Fibroblast; [3]): 1% and 5%
Population Mitochondria Different-Phenotype (%) (Fibroblast; [3]): 0% and 4%
Population Mitotic Cells (%) (Fibroblast; [3]): 45% and 44%
Population Normal (%) (Fibroblast; [3]): 92%
Population Pyknosed Nuclei (%) (Fibroblast; [3]): 8% and 15%
Population Tubulin-Different-Phenotype (%) (Fibroblast; [3]): 18% and 54%
Total Cell Count (Fibroblast; [3]): 145 and 183
Population Apoptotic (%) (Fibroblast; [4]): 66% and 52%
Population Fragmented Nuclei (%) (Fibroblast; [4]): 16% and 31%
Population Healthy Nuclei (%) (Fibroblast; [4]): 70% and 54%
Population Hoechst High Intensity Objects (%) (Fibroblast; [4]): 7% and 5%
Population Membrane Permeable-Phenotype (%) (Fibroblast; [4]): 3% and 6%
Population Mitochondria Different-Phenotype (%) (Fibroblast; [4]): 3%
Population Mitotic Cells (%) (Fibroblast; [4]): 33% and 47%
Population Normal (%) (Fibroblast; [4]): 92% and 94%
Population Pyknosed Nuclei (%) (Fibroblast; [4]): 12% and 14%
Population Tubulin-Different-Phenotype (%) (Fibroblast; [4]): 55% and 66%
Total Cell Count (Fibroblast; [4]): 160 and 153
Population Apoptotic (%) (U2OS; [5]): 86% and 91%
Population Fragmented Nuclei (%) (U2OS; [5]): 25% and 14%
Population Healthy Nuclei (%) (U2OS; [5]): 66% and 78%
Population Hoechst High Intensity Objects (%) (U2OS; [5]): 4% and 1%
Population Membrane Permeable-Phenotype (%) (U2OS; [5]): 10% and 9%
Population Mitochondria Different-Phenotype (%) (U2OS; [5]): 4%
Population Mitotic Cells (%) (U2OS; [5]): 13% and 8%
Population Normal (%) (U2OS; [5]): 95% and 98%
Population Pyknosed Nuclei (%) (U2OS; [5]): 8% and 6%
Population Tubulin-Different-Phenotype (%) (U2OS; [5]): 4% and 9%
Total Cell Count (U2OS; [5]): 293 and 182
Population Apoptotic (%) (U2OS; [6]): 66% and 94%
Population Fragmented Nuclei (%) (U2OS; [6]): 30% and 12%
Population Healthy Nuclei (%) (U2OS; [6]): 60% and 73%
Population Hoechst High Intensity Objects (%) (U2OS; [6]): 3% and 0%
Population Membrane Permeable-Phenotype (%) (U2OS; [6]): 11%
Population Mitochondria Different-Phenotype (%) (U2OS; [6]): 5% and 8%
Population Normal (%) (U2OS; [6]): 96% and 100%
Population Pyknosed Nuclei (%) (U2OS; [6]): 9% and 13%
Population Tubulin-Different-Phenotype (%) (U2OS; [6]): 7% and 6%
Total Cell Count (U2OS; [6]): 293 and 134
Population Apoptotic (%) (U2OS; [1]): 91% and 100%
Population Fragmented Nuclei (%) (U2OS; [1]): 24% and 15%
Population Healthy Nuclei (%) (U2OS; [1]): 68% and 76%
Population Hoechst High Intensity Objects (%) (U2OS; [1]): 3% and 1%
Population Membrane Permeable-Phenotype (%) (U2OS; [1]): 6% and 9%
Population Mitochondria Different-Phenotype (%) (U2OS; [1]): 4% and 5%
Population Mitotic Cells (%) (U2OS; [1]): 8% and 0%
Population Normal (%) (U2OS; [1]): 96% and 98%
Population Pyknosed Nuclei (%) (U2OS; [1]): 7% and 8%
Population Tubulin-Different-Phenotype (%) (U2OS; [1]): 5% and 6%
Total Cell Count (U2OS; [1]): 342 and 226
Population Apoptotic (%) (U2OS; [2]): 91% and 100%
Population Fragmented Nuclei (%) (U2OS; [2]): 25% and 14%
Population Healthy Nuclei (%) (U2OS; [2]): 64% and 76%
Population Hoechst High Intensity Objects (%) (U2OS; [2]): 1% and 0%
Population Membrane Permeable-Phenotype (%) (U2OS; [2]): 7% and 11%
Population Mitochondria Different-Phenotype (%) (U2OS; [2]): 3% and 8%
Population Mitotic Cells (%) (U2OS; [2]): 8% and 0%
Population Normal (%) (U2OS; [2]): 98% and 99%
Population Pyknosed Nuclei (%) (U2OS; [2]): 9%
Population Tubulin-Different-Phenotype (%) (U2OS; [2]): 5% and 8%
Total Cell Count (U2OS; [2]): 353 and 164
Population Apoptotic (%) (U2OS; [3]): 89% and 90%
Population Fragmented Nuclei (%) (U2OS; [3]): 17% and 12%
Population Healthy Nuclei (%) (U2OS; [3]): 73% and 79%
Population Hoechst High Intensity Objects (%) (U2OS; [3]): 2% and 1%
Population Membrane Permeable-Phenotype (%) (U2OS; [3]): 9% and 6%
Population Mitochondria Different-Phenotype (%) (U2OS; [3]): 5% and 4%
Population Mitotic Cells (%) (U2OS; [3]): 10%
Population Normal (%) (U2OS; [3]): 97% and 98%
Population Pyknosed Nuclei (%) (U2OS; [3]): 8%
Population Tubulin-Different-Phenotype (%) (U2OS; [3]): 5%
Total Cell Count (U2OS; [3]): 475 and 371
Population Apoptotic (%) (U2OS; [4]): 81% and 89%
Population Fragmented Nuclei (%) (U2OS; [4]): 20% and 10%
Population Healthy Nuclei (%) (U2OS; [4]): 67% and 76%
Population Hoechst High Intensity Objects (%) (U2OS; [4]): 2%
Population Membrane Permeable-Phenotype (%) (U2OS; [4]): 8% and 11%
Population Mitochondria Different-Phenotype (%) (U2OS; [4]): 4% and 8%
Population Mitotic Cells (%) (U2OS; [4]): 18% and 10%
Population Normal (%) (U2OS; [4]): 97%
Population Pyknosed Nuclei (%) (U2OS; [4]): 12% and 13%
Population Tubulin-Different-Phenotype (%) (U2OS; [4]): 6% and 8%
Total Cell Count (U2OS; [4]): 445 and 226
